Measured values taken from ChEMBL document CHEMBL4184147, “Polyphenolic Phytochemicals in Cancer Prevention and Therapy: Bioavailability versus Bioefficacy” (J Med Chem, 2017).

Legend:
PANC-1 [1] = assay: Cytotoxicity against human PANC1 cells assessed as cell viability at 18 uM after 48 hrs by MTT assay; assay type: functional; conditions: PANC-1, 48 h, read-out: Activity
[2] = Cytotoxicity against human MML1 cells assessed as decrease in cell viability after 48 hrs by MTT assay; assay type: functional, cell-based
COLO 201 [3] = assay: Cytotoxicity against human COLO201 cells assessed as decrease in cell viability after 48 hrs by trypan blue exclusion and LDH release; conditions: COLO 201, 48 h
NCI-H460 [4] = assay: Cytotoxicity against human NCI-H460 cells assessed as cell viability at 18 uM after 48 hrs by MTT assay; assay type: functional; conditions: NCI-H460, 48 h, read-out: Activity
U-87 MG [5] = assay: Cytotoxicity against human U87 cells assessed as cell viability at 18 uM after 48 hrs by MTT assay; assay type: functional, U-87MG ATCC; conditions: read-out: Activity
[6] = Tmax in mouse at 100 mg/kg, po by HPLC method; assay type: ADME, organism-based; conditions: in vivo
How it was run: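 Given orally in a self-microemulsifying delivery system (60% surfactant, emulsifier OP:Cremophor EL 1:1; 30% PEG 400 cosurfactant; 10% ethyl oleate oil), total volume no more than 100 μL. Plasma levels measured by previously described methods.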

LN-229 [7] = assay: Cytotoxicity against human LN229 cells assessed as cell viability at 18 uM after 48 hrs by MTT assay; assay type: functional; conditions: LN-229, 48 h, read-out: Activity
A549 [8] = assay: Cytotoxicity against human A549 cells assessed as decrease in cell viability after 48 hrs by trypan blue exclusion and LDH release; conditions: A549, 48 h
[9] = Tmax in mouse at 10 mg/kg, iv by LC-MS/MS method; assay type: ADME, organism-based; conditions: in vivo
How it was run: (§1)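 For IV dosing, compound dissolved in DMSO:ethanol (2:1), total volume no more than 30 μL. For oral dosing, compound given in a self-microemulsifying delivery system (60% surfactant, emulsifier OP:Cremophor EL 1:1; 30% PEG 400; 10% ethyl oleate), total volume no more than 100 μL. Plasma levels measured by previously described methods.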

LN-229 [10] = assay: Cytotoxicity against human LN229 cells assessed as decrease in cell viability after 48 hrs by trypan blue exclusion and LDH release; conditions: LN-229, 48 h
T47D [11] = assay: Cytotoxicity against human T47D cells assessed as decrease in cell viability after 48 hrs by trypan blue exclusion and LDH release
COLO 201 [12] = assay: Cytotoxicity against human COLO201 cells assessed as cell viability at 18 uM after 48 hrs by MTT assay; assay type: functional; conditions: COLO 201, 48 h, read-out: Activity
A549 [13] = assay: Cytotoxicity against human A549 cells assessed as cell viability at 18 uM after 48 hrs by MTT assay; assay type: functional; conditions: A549, 48 h, read-out: Activity
Lipid bilayer = assay: Induction of DOPC/n-decane bilayer property changes assessed as concentration required to double gramicidin-induced quencher influx rate by […]
SK-MEL-2 [14] = assay: Cytotoxicity against human SK-MEL-2 cells assessed as decrease in cell viability after 48 hrs by MTT assay; assay type: functional, cell-based; conditions: SK-MEL-2, 48 h
[15] = Cmax in mouse at 10 mg/kg, iv by LC-MS/MS method; assay type: ADME, organism-based; set-up: dose 10 mg/kg, route intravenous; conditions: in vivo
How it was run: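 Mouse iv dosing used polyphenol dissolved in DMSO:ethanol (2:1), with total injected volume never above 30 μL. Plasma levels were measured by previously described methods.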

[16] = Cmax in mouse at 100 mg/kg, po by HPLC method; assay type: ADME, organism-based; set-up: dose 100 mg/kg, route oral; conditions: in vivo
How it was run: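 For oral dosing, polyphenol was dissolved in a self-microemulsifying delivery system: 60% surfactant (emulsifier OP:Cremophor EL 1:1), 30% cosurfactant (PEG 400) and 10% oil (ethyl oleate). Total volume given was never above 100 μL. Plasma levels were quantified by previously described methods.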

SK-MEL-2 [17] = assay: Cytotoxicity against human SK-MEL-2 cells assessed as cell viability at 18 uM after 48 hrs by MTT assay; assay type: functional; conditions: SK-MEL-2, 48 h, read-out: Activity
PANC-1 [18] = assay: Cytotoxicity against human PANC1 cells assessed as decrease in cell viability after 48 hrs by MTT assay; assay type: functional, cell-based; conditions: PANC-1, 48 h
BXPC-3 [19] = assay: Cytotoxicity against human BxPC3 cells assessed as decrease in cell viability after 48 hrs by MTT assay; assay type: functional, cell-based; conditions: BXPC-3, 48 h
BXPC-3 [20] = assay: Cytotoxicity against human BxPC3 cells assessed as cell viability at 18 uM after 48 hrs by MTT assay; assay type: functional; conditions: BXPC-3, 48 h, read-out: Activity
U-87 MG [21] = assay: Cytotoxicity against human U87 cells assessed as decrease in cell viability after 48 hrs by trypan blue exclusion and LDH release
NCI-H460 [22] = assay: Cytotoxicity against human NCI-H460 cells assessed as decrease in cell viability after 48 hrs by MTT assay; assay type: functional, cell-based; conditions: NCI-H460, 48 h
HT-29 [23] = assay: Cytotoxicity against human HT-29 cells assessed as cell viability at 18 uM after 48 hrs by MTT assay; assay type: functional; conditions: HT-29, 48 h, read-out: Activity
MDA-MB-231 [24] = assay: Cytotoxicity against human MDA-MB-231 cells assessed as cell viability at 18 uM after 48 hrs by MTT assay; assay type: functional; conditions: MDA-MB-231, 48 h, read-out: Activity
T47D [25] = assay: Cytotoxicity against human T47D cells assessed as cell viability at 18 uM after 48 hrs by MTT assay; assay type: functional; conditions: read-out: Activity
[26] = Plasma concentration in mouse at 100 mg/kg, po at 60 mins by LC-MS/MS method; assay type: ADME, organism-based; how it was run: as §1
MDA-MB-231 [27] = assay: Cytotoxicity against human MDA-MB-231 cells assessed as decrease in cell viability after 48 hrs by trypan blue exclusion and LDH release; conditions: MDA-MB-231, 48 h
[28] = Cytotoxicity against human MML1 cells assessed as cell viability at 18 uM after 48 hrs by MTT assay; assay type: functional; conditions: read-out: Activity
[29] = Plasma concentration in mouse at 10 mg/kg, iv at 60 mins by LC-MS/MS method; assay type: ADME, organism-based; how it was run: as §1
HT-29 [30] = assay: Cytotoxicity against human HT-29 cells assessed as decrease in cell viability after 48 hrs by trypan blue exclusion and LDH release; conditions: HT-29, 48 h
A549 [31] = assay: Cytotoxicity against human A549 cells assessed as cell viability at 16 uM after 48 hrs by MTT assay; assay type: functional; conditions: A549, 48 h, read-out: Activity
MDA-MB-231 [32] = assay: Cytotoxicity against human MDA-MB-231 cells assessed as cell viability at 16 uM after 48 hrs by MTT assay; assay type: functional; conditions: MDA-MB-231, 48 h, read-out: Activity
SK-MEL-2 [33] = assay: Cytotoxicity against human SK-MEL-2 cells assessed as cell viability at 16 uM after 48 hrs by MTT assay; assay type: functional; conditions: SK-MEL-2, 48 h, read-out: Activity
U-87 MG [34] = assay: Cytotoxicity against human U87 cells assessed as cell viability at 16 uM after 48 hrs by MTT assay; assay type: functional, U-87MG ATCC; conditions: read-out: Activity
PANC-1 [35] = assay: Cytotoxicity against human PANC1 cells assessed as cell viability at 16 uM after 48 hrs by MTT assay; assay type: functional; conditions: PANC-1, 48 h, read-out: Activity
T47D [36] = assay: Cytotoxicity against human T47D cells assessed as cell viability at 16 uM after 48 hrs by MTT assay; assay type: functional; conditions: read-out: Activity
HT-29 [37] = assay: Cytotoxicity against human HT-29 cells assessed as cell viability at 16 uM after 48 hrs by MTT assay; assay type: functional; conditions: HT-29, 48 h, read-out: Activity
LN-229 [38] = assay: Cytotoxicity against human LN229 cells assessed as cell viability at 16 uM after 48 hrs by MTT assay; assay type: functional; conditions: LN-229, 48 h, read-out: Activity
[39] = Displacement of [3H]resveratrol from Sprague-Dawley rat brain plasma membranes after 1 hr by beta counting method; assay type: cell membranes
[40] = Cytotoxicity against human MML1 cells assessed as cell viability at 16 uM after 48 hrs by MTT assay; assay type: functional; conditions: read-out: Activity
COLO 201 [41] = assay: Cytotoxicity against human COLO201 cells assessed as cell viability at 16 uM after 48 hrs by MTT assay; assay type: functional; conditions: COLO 201, 48 h, read-out: Activity
BXPC-3 [42] = assay: Cytotoxicity against human BxPC3 cells assessed as cell viability at 16 uM after 48 hrs by MTT assay; assay type: functional; conditions: BXPC-3, 48 h, read-out: Activity
NCI-H460 [43] = assay: Cytotoxicity against human NCI-H460 cells assessed as cell viability at 16 uM after 48 hrs by MTT assay; assay type: functional; conditions: NCI-H460, 48 h, read-out: Activity

Tmax [6] [min]	Tmax [9] [min]	Activity (Lipid bilayer) [µM]	Cmax [15] [µM]	Cmax [16] [µM]	concentration at 1 h [26] [µM]	concentration at 1 h [29] [µM]	SMILES	IC50 [2] [µM]	IC50 (COLO 201 [3]) [µM]	IC50 (A549 [8]) [µM]	IC50 (LN-229 [10]) [µM]	IC50 (T47D [11]) [µM]	IC50 (SK-MEL-2 [14]) [µM]	IC50 (PANC-1 [18]) [µM]	IC50 (BXPC-3 [19]) [µM]	IC50 (U-87 MG [21]) [µM]	IC50 (NCI-H460 [22]) [µM]	IC50 (MDA-MB-231 [27]) [µM]	IC50 (HT-29 [30]) [µM]	further results
10	5	26.7	35	17	< 1	< 1	O=c1c(-c2ccc(O)cc2)coc2cc(O)cc(O)c12 [GENISTEIN]	42	73	64	44	48	36	87	79	55	47	43	50	viability at 18 µM (PANC-1 [1]): 99%; viability at 18 µM (NCI-H460 [4]): 102%; viability at 18 µM (U-87 MG [5]): 98%; viability at 18 µM (LN-229 [7]): 100%; viability at 18 µM (COLO 201 [12]): 100%; viability at 18 µM (A549 [13]): 107%; viability at 18 µM (SK-MEL-2 [17]): 105%; viability at 18 µM (BXPC-3 [20]): 96%; viability at 18 µM (HT-29 [23]): 104%; viability at 18 µM (MDA-MB-231 [24]): 91%; viability at 18 µM (T47D [25]): 93%; viability at 18 µM [28]: 104%
10	5	11.3	32	11	< 1	< 1	Oc1ccc(/C=C/c2cc(O)cc(O)c2)cc1 [RESVERATROL]	12	37	16	11	25	14	39	14	20	12	15	27	viability at 16 µM (A549 [31]): 93%; viability at 16 µM (MDA-MB-231 [32]): 95%; viability at 16 µM (SK-MEL-2 [33]): 95%; viability at 16 µM (U-87 MG [34]): 99%; viability at 16 µM (PANC-1 [35]): 105%; viability at 16 µM (T47D [36]): 99%; viability at 16 µM (HT-29 [37]): 98%; viability at 16 µM (LN-229 [38]): 102%; Ki [39]: 0.102 µM; viability at 16 µM [40]: 94%; viability at 16 µM (COLO 201 [41]): 96%; viability at 16 µM (BXPC-3 [42]): 98%; viability at 16 µM (NCI-H460 [43]): 94%
